# Test results from ChEMBL document CHEMBL1152791, “New poly(ADP-ribose) polymerase-1 inhibitors with antioxidant activity based on 4-carboxamidobenzimidazole-2-ylpyrroline and -tetrahydropyridine nitroxides and their precursors” (J Med Chem, 2009).
# The source made the active and inactive calls. The calls are words filed in the database; no cut-off is given here.
# Key:
# [1] = Antioxidant activity assessed as hydroxyl radical scavenging activity by fenton reaction; assay type: functional
# In short: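 Fenton-type hydroxyl radical generation in 2.5 mL of 20 mM potassium phosphate pH 6.8 with 0.1 mM benzoic acid, 0.1 mM H2O2 and 20 µM Fe2+-EDTA. Hydroxybenzoic acid formation followed by fluorescence (ex 305 nm, em 407 nm). IC50 is the concentration (µM) halving the rate of benzoic acid hydroxylation.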
# [2] = system: WRL68; experiment: Inhibition of H2O2-induced cell death in human WRL68 cells after 3 hrs by MTT assay; assay type: functional, cell-based; conditions: WRL68, 3 h
# In short: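 WRL-68 cells (ATCC) were grown in DMEM with 10% fetal calf serum at 37 °C and 5% CO2, seeded at 2.5 × 10⁴ cells/well and left overnight. They were then exposed to 0.3 mM H2O2 alone or with 0.02–10 µM compound for 3 h, then 0.5% MTT for 3 h. Formazan was dissolved in acidic isopropanol and read at 550 nm. Runs used ≥6 parallels and were repeated 3 times. IC50 is the concentration (µM) halving H2O2-induced death.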
# [3] = target: Poly [ADP-ribose] polymerase 1 (Rattus norvegicus, UniProt P27008); experiment: (§1) Inhibition of rat liver PARP1 by scintillation counting
# Poly [ADP-ribose] polymerase 1, sequence (P27008 whole entry): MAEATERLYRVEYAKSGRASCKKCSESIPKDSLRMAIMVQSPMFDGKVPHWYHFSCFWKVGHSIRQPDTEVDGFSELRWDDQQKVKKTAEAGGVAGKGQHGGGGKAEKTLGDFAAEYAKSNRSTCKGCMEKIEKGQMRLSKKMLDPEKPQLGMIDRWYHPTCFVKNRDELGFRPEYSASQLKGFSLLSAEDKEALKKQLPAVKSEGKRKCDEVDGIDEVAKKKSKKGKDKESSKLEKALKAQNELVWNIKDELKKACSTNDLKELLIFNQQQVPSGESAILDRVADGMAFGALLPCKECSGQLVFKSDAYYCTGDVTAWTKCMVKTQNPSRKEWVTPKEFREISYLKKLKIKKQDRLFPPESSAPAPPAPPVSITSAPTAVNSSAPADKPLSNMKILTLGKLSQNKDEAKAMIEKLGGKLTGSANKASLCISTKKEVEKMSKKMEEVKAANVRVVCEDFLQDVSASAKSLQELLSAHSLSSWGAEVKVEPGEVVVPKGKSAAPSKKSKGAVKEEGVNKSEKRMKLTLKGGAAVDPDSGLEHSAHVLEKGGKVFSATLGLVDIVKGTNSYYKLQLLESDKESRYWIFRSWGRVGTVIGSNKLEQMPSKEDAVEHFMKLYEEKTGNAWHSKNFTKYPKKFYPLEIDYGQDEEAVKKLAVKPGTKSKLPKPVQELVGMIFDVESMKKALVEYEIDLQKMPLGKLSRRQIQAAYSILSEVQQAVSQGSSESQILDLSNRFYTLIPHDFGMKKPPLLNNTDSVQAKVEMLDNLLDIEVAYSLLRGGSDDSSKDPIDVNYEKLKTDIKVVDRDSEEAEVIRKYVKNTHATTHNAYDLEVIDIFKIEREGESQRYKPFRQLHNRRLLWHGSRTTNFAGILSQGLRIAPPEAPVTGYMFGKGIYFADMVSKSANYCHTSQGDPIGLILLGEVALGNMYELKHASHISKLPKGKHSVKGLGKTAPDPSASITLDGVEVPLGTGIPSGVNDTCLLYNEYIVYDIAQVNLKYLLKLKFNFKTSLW
# [4] = system: Rattus norvegicus; experiment: Metabolic stability in Wistar rat assessed as nitroxide metabolite level in urine at 8 mg/kg, ip after 4 hrs by EPR spectroscopy; assay type: ADME, organism-based; design: dose 8 mg/kg, route intraperitoneal; conditions: in vivo
# In short: (§2)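 Male Wistar rats (290–350 g, n = 3/group) were housed singly in metabolic cages and given a single ip dose of the HCl salt dissolved in 1.0 mL 0.9% NaCl. Urine was collected before dosing and from injection to 4 h. Untreated urine was measured by X-band EPR in 50 µL glass capillaries to give the radical concentration.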
# [5] = system: Rattus norvegicus; experiment: Metabolic stability in Wistar rat assessed as nitroxide metabolite level in urine at 8 mg/kg, ip after 4 hrs by EPR spectroscopy in presence of PbO2; assay type: ADME, organism-based; design: dose 8 mg/kg, route intraperitoneal; conditions: in vivo
# In short: (§3)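 Male Wistar rats (290–350 g, n = 3/group) were housed singly in metabolic cages and given a single ip dose of the HCl salt in 1.0 mL 0.9% NaCl. For urine collected from 0 to 4 h, 50 mg PbO2 was added per 1 mL, vortexed 1 min and left 10 min. This oxidizes hydroxylamine to nitroxide. A 50 µL portion of supernatant was then measured by X-band EPR.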
# [6] = system: Rattus norvegicus; experiment: Metabolic stability in Wistar rat assessed as 2-(1-oxyl-2,2,6,6-tetramethyl-1,2,3,6-tetrahydropyridin-4-yl)-1H-benzimidazol-4-carboxylic acid amide radical level in urine at 8 mg/kg, ip after 4 hrs by EPR spectroscopy; assay type: ADME, organism-based; design: dose 8 mg/kg, route intraperitoneal; conditions: in vivo; in short: as §2
# [7] = system: Rattus norvegicus; experiment: Metabolic stability in Wistar rat assessed as 2-(1-oxyl-2,2,6,6-tetramethyl-1,2,3,6-tetrahydropyridin-4-yl)-1H-benzimidazol-4-carboxylic acid amide radical level in urine at 8 mg/kg, ip after 4 hrs by EPR spectroscopy in presence of PbO2; assay type: ADME, organism-based; design: dose 8 mg/kg, route intraperitoneal; conditions: in vivo; in short: as §3
# [8] = target: Poly [ADP-ribose] polymerase 1 (Rattus norvegicus) (UniProt P27008); experiment: as §1
# Poly [ADP-ribose] polymerase 1 (Rattus norvegicus), sequence (P27008 whole entry): as above
# [9] = Toxicity in ip dosed C57BL/6 mouse assessed as mortality measured every 24 hrs for 14 days; assay type: organism-based; conditions: in vivo
# In short: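 C57BL/6 mice, groups of eight, given a single intraperitoneal injection of […]. Animals were watched for respiratory, digestive and neurological changes. Deaths were counted every 24 h for 14 days. Animals were kept under standard conditions with tap water and chow ad libitum.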
SMILES,IC50 [1],IC50 [2],IC50 [3],also measured
CC1(C)NC(C)(C)c2sc(-c3nc4c(C(N)=O)cccc4[nH]3)cc21,10.5 µM,6.92 µM,,
CC(C)NC(=O)c1cccc2[nH]c(C3=CC(C)(C)N(O)C3(C)C)nc12,2.1 µM,3.35 µM,10 µM,
CC1(C)C=C(c2nc3c(C(N)=O)cccc3[nH]2)CC(C)(C)N1O.Cl,,,,Activity [4]: 87 nM; Activity [5]: 116 nM
CC1(C)C=C(COc2ccc(-c3nc4c(C(N)=O)cccc4[nH]3)cc2)C(C)(C)N1,4.3 µM,1.61 µM,,
CC1(C)NC(C)(C)C(c2nc3c(C(N)=O)cccc3[nH]2)=C1c1ccccc1,0.38 µM,3.98 µM,,
CC1(C)C=C(CSc2nc3c(C(N)=O)cccc3[nH]2)C(C)(C)N1,200 µM,3.14 µM,3 µM,
CC1(C)NC(C)(C)C(c2cccc3c2oc2ccccc23)=C1c1nc2c(C(N)=O)cccc2[nH]1,5.3 µM,0.324 µM,1.8 µM,
CC1(C)c2cc(-c3nc4c(C(N)=O)cccc4[nH]3)sc2C(C)(C)N1O,27 µM,40 µM,3.4 µM,
CC1(C)C=C(c2nc3c(C(N)=O)cccc3[nH]2)CC(C)(C)N1O,9.6 µM,15.6 µM,0.026 µM,Activity [6]: 0.7 nM; Activity [7]: 1.7 nM
CC1(C)C=C(c2nc3cc(C(N)=O)ccc3[nH]2)CC(C)(C)N1,45 µM,,,Activity [8]: inactive
COc1cc(-c2nc3c(C(N)=O)cccc3[nH]2)ccc1OCC1=CC(C)(C)N(O)C1(C)C,14.1 µM,10.1 µM,0.472 µM,
CC1(C)C=C(CSc2nc3c(C(N)=O)cccc3[nH]2)CC(C)(C)N1,350 µM,5.57 µM,4 µM,
CC1(C)C(c2ccccc2)=C(c2nc3c(C(N)=O)cccc3[nH]2)C(C)(C)N1O,1.25 µM,0.24 µM,1.5 µM,
COC(=O)[C@@H]1[C@@H](c2nc3c(C(N)=O)cccc3[nH]2)C(C)(C)N(O)C1(C)C,0.9 µM,11.1 µM,,
CC1(C)C(Br)=C(c2nc3c(C(N)=O)cccc3[nH]2)C(C)(C)N1O,2.8 µM,8.21 µM,0.201 µM,
CC1(C)NC(C)(C)C(c2nc3c(C(N)=O)cccc3[nH]2)=C1Br,3.4 µM,3.51 µM,,
CC1(C)NC(C)(C)c2cc(-c3nc4c(C(N)=O)cccc4[nH]3)ccc21,140 µM,0.19 µM,0.45 µM,
CON1C(C)(C)C=C(c2nc3c(C(N)=O)cccc3[nH]2)C1(C)C,113 µM,0.0094 µM,,
CC1(C)C=C(Cn2cnc3c(C(N)=O)cccc32)C(C)(C)N1O,1.8 µM,1.99 µM,10 µM,

SMILES,IC50 [1],IC50 [2],IC50 [3],also measured
CC1(C)NC(C)(C)c2cc(-c3nc4c(C(N)=O)cccc4[nH]3)ncc21,150 µM,0.08 µM,0.47 µM,
CC1(C)C=C(CSc2nc3c(C(N)=O)cccc3[nH]2)C(C)(C)N1O,200 µM,20.9 µM,6 µM,
CC1(C)C=C(c2nc3c(C(N)=O)cccc3[nH]2)CC(C)(C)N1,1.6 µM,0.098 µM,,LD50 at 336 h [9]: 740 mg/kg
CC1(C)C(c2cccc(C(F)(F)F)c2)=C(c2nc3c(C(N)=O)cccc3[nH]2)C(C)(C)N1O,11.2 µM,60.9 µM,0.149 µM,
CC1(C)C=C(c2nc3ccccc3[nH]2)CC(C)(C)N1,5.5 µM,,,Activity [8]: inactive
COc1cc(-c2nc3c(C(N)=O)cccc3[nH]2)ccc1OCC1=CC(C)(C)NC1(C)C,3.8 µM,0.101 µM,,
CC(=O)N1C(C)(C)C=C(c2nc3c(C(N)=O)cccc3[nH]2)C1(C)C,81 µM,3.15 µM,,
CC1(C)C=C(c2ccc(-c3nc4c(C(N)=O)cccc4[nH]3)cc2)C(C)(C)N1,4.5 µM,0.341 µM,,
CN1C(C)(C)C=C(c2nc3c(C(N)=O)cccc3[nH]2)C1(C)C,73 µM,0.095 µM,,
CC1(C)C(c2nc3c(C(N)=O)cccc3[nH]2)=C(c2cccc3c2oc2ccccc23)C(C)(C)N1O,5.3 µM,26.8 µM,1.8 µM,
CC(C)NC(=O)c1cccc2[nH]c(C3=CC(C)(C)NC3(C)C)nc12,2.3 µM,56.7 µM,10 µM,
COC(=O)[C@@H]1[C@@H](c2nc3c(C(N)=O)cccc3[nH]2)C(C)(C)NC1(C)C,3.1 µM,0.33 µM,0.216 µM,
CC1(C)C=C(COc2ccc(-c3nc4c(C(N)=O)cccc4[nH]3)cc2)C(C)(C)N1O,13.2 µM,1.61 µM,0.564 µM,
CC1(C)C=C(c2ccc(-c3nc4c(C(N)=O)cccc4[nH]3)cc2)C(C)(C)N1O,7.2 µM,0.033 µM,0.078 µM,
CC1(C)C=C(c2nc3c(C(N)=O)cccc3[nH]2)C(C)(C)N1,2.1 µM,0.62 µM,,LD50 at 336 h [9]: 620 mg/kg
CC1(C)C=C(CSc2nc3c(C(N)=O)cccc3[nH]2)CC(C)(C)N1O,180 µM,12.7 µM,5 µM,
CC1(C)C=C(c2nc3cc(C(N)=O)ccc3[nH]2)CC(C)(C)N1O,170 µM,28.3 µM,,Activity [8]: inactive
CC1(C)NC(C)(C)C(c2nc3c(C(N)=O)cccc3[nH]2)=C1c1cccc(C(F)(F)F)c1,13.4 µM,32 µM,,
